Structures can show the parent of a compound that is named as a salt.
Assays:
mice liver slices = assay: In vitro uptake of TDE in mice liver slices; format: in vitro ADME, Kunming mice; conditions: TDE 10 μmol/L
Outline: (§1)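 Kunming mice (20–25 g, fasted 12 h) were anaesthetised with urethane, and kidney or liver was decapsulated into ice-cold oxygenated buffer at pH 7.5. Slices of about 30 mg were preincubated 5 min under carbogen at 4 or 37 °C. They were then incubated with 10 μmol/L test compound for 5, 10 or 30 min, with or without reference OAT1/OAT3 or OATP inhibitors or co-ingredients. Slices were then washed, blotted, weighed and homogenised, then extracted with methanol and an internal standard for HPLC–MS.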

hOAT3 = molecular target: T1, hOAT3 (Homo sapiens, UniProt Q8TCC7); assay: Cellular uptake and kinetics in S2-hOAT3 vs Mock cells; format: in vitro ADME
T1 sequence (Q8TCC7 1-542): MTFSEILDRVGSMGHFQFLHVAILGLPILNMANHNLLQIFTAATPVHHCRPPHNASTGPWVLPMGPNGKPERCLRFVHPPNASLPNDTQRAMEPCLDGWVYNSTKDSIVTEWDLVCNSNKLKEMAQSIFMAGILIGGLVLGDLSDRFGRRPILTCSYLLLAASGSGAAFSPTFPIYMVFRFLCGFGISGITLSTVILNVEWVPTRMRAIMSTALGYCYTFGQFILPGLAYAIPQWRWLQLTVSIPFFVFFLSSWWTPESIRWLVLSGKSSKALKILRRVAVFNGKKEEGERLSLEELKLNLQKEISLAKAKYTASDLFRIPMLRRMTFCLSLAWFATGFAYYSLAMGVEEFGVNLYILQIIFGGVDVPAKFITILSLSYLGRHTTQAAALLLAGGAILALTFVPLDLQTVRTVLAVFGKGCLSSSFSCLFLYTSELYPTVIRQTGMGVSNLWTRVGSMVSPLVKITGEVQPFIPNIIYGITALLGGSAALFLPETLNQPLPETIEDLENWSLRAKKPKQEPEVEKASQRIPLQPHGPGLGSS

hOATP1B3 = molecular target: T2, hOATP1B3 (Homo sapiens, UniProt Q9NPD5); assay: Cellular uptake and kinetics in HEK293-hOATP1B3 vs Mock cells; format: in vitro ADME
T2 sequence (Q9NPD5 1-702): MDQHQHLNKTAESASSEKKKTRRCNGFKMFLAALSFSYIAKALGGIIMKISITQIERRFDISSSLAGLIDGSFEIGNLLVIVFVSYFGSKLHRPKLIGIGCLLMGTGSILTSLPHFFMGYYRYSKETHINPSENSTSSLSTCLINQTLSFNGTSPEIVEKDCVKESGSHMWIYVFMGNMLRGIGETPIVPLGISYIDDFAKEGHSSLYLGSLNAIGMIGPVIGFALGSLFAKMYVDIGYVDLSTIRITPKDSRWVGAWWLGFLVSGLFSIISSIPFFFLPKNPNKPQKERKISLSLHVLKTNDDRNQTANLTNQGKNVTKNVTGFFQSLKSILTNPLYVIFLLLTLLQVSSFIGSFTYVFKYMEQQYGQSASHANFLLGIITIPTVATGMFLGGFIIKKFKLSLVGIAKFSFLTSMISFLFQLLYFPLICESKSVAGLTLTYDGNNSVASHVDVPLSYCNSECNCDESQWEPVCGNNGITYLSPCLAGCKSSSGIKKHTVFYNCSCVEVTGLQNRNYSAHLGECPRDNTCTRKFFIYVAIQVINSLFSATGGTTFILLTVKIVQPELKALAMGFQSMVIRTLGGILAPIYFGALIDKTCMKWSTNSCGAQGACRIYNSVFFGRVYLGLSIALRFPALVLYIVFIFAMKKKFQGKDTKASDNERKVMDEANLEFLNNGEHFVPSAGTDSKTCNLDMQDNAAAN
Outline: (§2)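 Transfected cells and matching Mock cells were seeded at 2 × 10⁵ cells/mL and grown 2 days. After a DPBS (pH 7.4) wash and 10 min preincubation at 37 °C, cells took up 100 μmol/L test compound for 2–5 min at 37 °C. Uptake was stopped with three ice-cold DPBS washes, followed by methanol extraction and HPLC–MS. Values were normalised to BCA protein and compared with Mock.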

hOATP2B1 = molecular target: T3, hOATP2B1 (Homo sapiens, UniProt O94956); assay: Cellular uptake in HEK293-hOATP2B1 vs Mock cells; format: in vitro ADME
T3 sequence (O94956 1-709): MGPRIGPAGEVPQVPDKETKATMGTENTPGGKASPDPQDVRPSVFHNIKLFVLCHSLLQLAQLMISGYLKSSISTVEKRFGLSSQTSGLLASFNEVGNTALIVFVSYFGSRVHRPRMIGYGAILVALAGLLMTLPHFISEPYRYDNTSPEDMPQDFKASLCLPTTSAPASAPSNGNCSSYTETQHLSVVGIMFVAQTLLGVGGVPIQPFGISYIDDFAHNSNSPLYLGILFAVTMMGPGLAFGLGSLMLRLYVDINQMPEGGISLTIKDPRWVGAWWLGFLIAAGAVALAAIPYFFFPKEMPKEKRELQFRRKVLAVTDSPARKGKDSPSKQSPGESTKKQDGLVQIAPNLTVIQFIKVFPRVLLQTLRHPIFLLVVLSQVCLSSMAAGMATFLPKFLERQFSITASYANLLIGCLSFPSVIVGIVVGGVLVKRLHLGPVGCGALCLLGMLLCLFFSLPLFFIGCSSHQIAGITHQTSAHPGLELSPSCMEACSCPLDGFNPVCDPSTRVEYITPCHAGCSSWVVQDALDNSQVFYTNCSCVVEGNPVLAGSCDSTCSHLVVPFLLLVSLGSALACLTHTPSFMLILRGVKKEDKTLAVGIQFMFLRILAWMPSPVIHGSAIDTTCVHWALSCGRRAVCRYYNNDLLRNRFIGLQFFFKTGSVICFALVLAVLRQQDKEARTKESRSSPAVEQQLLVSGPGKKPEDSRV

hOATP1B1 = molecular target: T4, hOATP1B1 (Homo sapiens, UniProt Q9Y6L6); assay: Cellular uptake and kinetics in HEK293-hOATP1B1 vs Mock cells; format: in vitro ADME
T4 sequence (Q9Y6L6 1-691): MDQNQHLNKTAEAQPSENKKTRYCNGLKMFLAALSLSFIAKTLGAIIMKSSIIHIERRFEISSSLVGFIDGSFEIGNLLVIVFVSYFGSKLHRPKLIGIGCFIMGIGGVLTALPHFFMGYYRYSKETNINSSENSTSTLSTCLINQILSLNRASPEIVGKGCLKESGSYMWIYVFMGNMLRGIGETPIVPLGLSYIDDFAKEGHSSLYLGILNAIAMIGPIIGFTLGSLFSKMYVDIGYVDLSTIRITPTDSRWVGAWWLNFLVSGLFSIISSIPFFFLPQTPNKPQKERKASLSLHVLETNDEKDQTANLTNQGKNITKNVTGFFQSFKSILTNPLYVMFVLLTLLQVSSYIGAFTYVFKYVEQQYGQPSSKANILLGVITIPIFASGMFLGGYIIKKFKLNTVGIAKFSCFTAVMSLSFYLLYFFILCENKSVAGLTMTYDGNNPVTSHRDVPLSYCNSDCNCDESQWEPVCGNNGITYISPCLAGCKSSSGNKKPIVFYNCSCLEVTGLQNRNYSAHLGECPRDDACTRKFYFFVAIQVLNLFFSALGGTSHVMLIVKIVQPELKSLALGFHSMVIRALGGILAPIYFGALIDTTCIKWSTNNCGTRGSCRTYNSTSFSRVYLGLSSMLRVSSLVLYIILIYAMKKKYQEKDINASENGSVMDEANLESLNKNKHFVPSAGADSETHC

hOAT1 = molecular target: T5, hOAT1 (Homo sapiens, UniProt Q4U2R8); assay: Cellular uptake in MDCK-hOAT1 vs Mock cells; format: in vitro ADME; conditions: 100 μmol/L, substrate if >2-fold of wild type
T5 sequence (Q4U2R8 1-563): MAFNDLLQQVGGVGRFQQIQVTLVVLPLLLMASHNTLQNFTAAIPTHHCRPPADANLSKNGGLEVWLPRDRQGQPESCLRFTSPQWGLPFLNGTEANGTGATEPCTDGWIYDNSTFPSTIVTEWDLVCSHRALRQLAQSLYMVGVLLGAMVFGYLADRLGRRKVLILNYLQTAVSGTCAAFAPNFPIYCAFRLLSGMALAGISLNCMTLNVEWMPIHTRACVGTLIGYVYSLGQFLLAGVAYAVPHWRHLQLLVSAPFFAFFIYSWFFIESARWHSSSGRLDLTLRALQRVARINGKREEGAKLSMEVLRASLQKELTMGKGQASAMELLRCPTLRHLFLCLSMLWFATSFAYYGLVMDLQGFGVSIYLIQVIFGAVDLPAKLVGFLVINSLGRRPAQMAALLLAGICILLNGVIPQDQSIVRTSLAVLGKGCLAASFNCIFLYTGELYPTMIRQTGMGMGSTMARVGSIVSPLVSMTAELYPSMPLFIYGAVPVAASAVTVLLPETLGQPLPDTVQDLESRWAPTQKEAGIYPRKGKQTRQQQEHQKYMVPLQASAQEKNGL
Outline: as §2

mice kidney slices = assay: In vitro uptake of TDE in mice kidney slices; format: in vitro ADME, Kunming mice; conditions: TDE 10 μmol/L
Outline: as §1

[1] = substrate: COc1cc2c(cc1OC)[C@@H]1Cc3ccc(OC)c(OC)c3CN1CC2; assay: Cellular uptake and kinetics in S2-hOAT3 vs Mock cells; format: in vitro ADME, human; conditions: other: hOAT3, TDE 0.03-10 μmol/L, 2 min, 37 °C, Eadie-Hofstee, pH 7.4
[2] = 100 μmol/L, substrate if >2-fold of wild type

**Q.** Which “effect on the uptake of TDE in liver slices” value (mice liver slices; mice liver slices) does the source give for `CO[C@H]1/C=C/O[C@@]2(C)Oc3c(C)c(O)c4c(O)c(c(/C=N/N5CCN(C)CC5)c(O)c4c3C2=O)NC(=O)/C(C)=C\C=C\[C@H](C)[C@H](O)[C@@H](C)[C@@H](O)[C@@H](C)[C@H](OC(C)=O)[C@@H]1C` [Rifampicin, rifampicin, reference compound] here?
**A.** The value was “could inhibit”.

**Q.** Which results are given for `CC12CCC3c4ccc(OS(=O)(=O)O)cc4CCC3C1CCC2=O` (stereo not drawn) [3H-ES, 3H-estrone sulfate, reference compound]?
**A.** accumulation of model substrate, fold higher than in Mock cells (hOAT3; 50 nmol/L 3H-ES, 2 min, S2-hOAT3 vs Mock): 5.6 fold; Uptake rate, Control (hOAT3; S2-hOAT3, 50 nmol/L 3H-ES, 2 min): 0.62 ± 0.015∗∗ pmol/mg protein/min; Uptake rate, Control + inhibitor (hOAT3; S2-hOAT3, 50 nmol/L 3H-ES, 2 min, inhibitor not named): 0.29 ± 0.17 pmol/mg protein/min; accumulation of model substrate, fold higher than in Mock cells (hOATP1B3; 50 nmol/L 3H-ES, 2 min, HEK293-hOATP1B3 vs Mock): 4.7 fold; Uptake rate, Control (hOATP1B3; HEK293-hOATP1B3, 50 nmol/L 3H-ES, 2 min): 0.52 ± 0.017∗∗ pmol/mg protein/min; Uptake rate, Control + inhibitor (hOATP1B3; HEK293-hOATP1B3, 50 nmol/L 3H-ES, 2 min, inhibitor not named): 0.24 ± 0.13 pmol/mg protein/min; accumulation of model substrate, fold higher than in Mock cells (hOATP2B1; 50 nmol/L 3H-ES, 2 min, HEK293-hOATP2B1 vs Mock): 4.2 fold; Uptake rate, Control (hOATP2B1; HEK293-hOATP2B1, 50 nmol/L 3H-ES, 2 min): 0.46 ± 0.011∗∗ pmol/mg protein/min; Uptake rate, Control + inhibitor (hOATP2B1; HEK293-hOATP2B1, 50 nmol/L 3H-ES, 2 min, inhibitor not named): 0.19 ± 0.034 pmol/mg protein/min; accumulation of model substrate, fold higher than in Mock cells (hOATP1B1; 50 nmol/L 3H-ES, 2 min, HEK293-hOATP1B1 vs Mock): 10.3 fold; Uptake rate, Control (hOATP1B1; HEK293-hOATP1B1, 50 nmol/L 3H-ES, 2 min): 1.13 ± 0.11∗∗ pmol/mg protein/min; Uptake rate, Control + inhibitor (hOATP1B1; HEK293-hOATP1B1, 50 nmol/L 3H-ES, 2 min, inhibitor not named): 0.35 ± 0.14 pmol/mg protein/min

**Q.** Which “accumulation in S2-hOAT3, fold higher than wild type (S2-Mock)” value (hOAT3; [2]) does the source give for `COc1cc2c(cc1OC)[C@@H]1Cc3ccc(OC)c(OC)c3CN1CC2` [TDE, tetrahydropalmatine] here?
**A.** Its value is “about 2.25 fold”.

**Q.** What about the “accumulation of TDE at 37 °C, fold greater than at 4 °C” value (mice liver slices; liver slices, 30 min) of the same molecule?
**A.** The value was “approximately 2.3 fold”.

**Q.** What about the “accumulation in HEK293-hOATP1B3 vs HEK293 wild type” value (hOATP1B3; [2]) of the same molecule?
**A.** The value was 3.31 fold.

**Q.** What about the Vmax (hOATP1B3; hOATP1B3, TDE 0.03-10 μmol/L, 2 min, 37 °C, Eadie-Hofstee) of the same molecule?
**A.** The Vmax was 512.09 pmol/mg protein/min.

**Q.** What about the Km at 2 min (hOATP1B3; human, pH 7.4) of the same molecule?
**A.** Its Km at 2 min is 6.72 µM.

**Q.** What about the “accumulation in MDCK-hOAT1, fold higher than in MDCK-Mock” value (hOAT1) of the same molecule?
**A.** The value was “about 1.25 fold”.

**Q.** And the “accumulation in HEK293-hOATP2B1 vs HEK293 wild type” value (hOATP2B1; [2])?
**A.** Its value is “less than 2 fold”.

**Q.** And the “accumulation in hOATP1B1-overexpressed cell lines compared to wild type” value (hOATP1B1; 100 μmol/L)?
**A.** Its value is “could largely accumulate”.

**Q.** `CCCN(CCC)S(=O)(=O)c1ccc(C(=O)O)cc1` [probenecid, reference compound] was tested. Which “effect on the uptake of TDE in kidney slices” value (mice kidney slices) did it give?
**A.** The value was “could inhibit”.

B1: hOAT3 (Homo sapiens) (protein)
chain: T1 sequence (Q8TCC7 1-542)
**Q.** Which Km [1] does the source give for B1 here?
**A.** The Km was 1.44 µM.

**Q.** And the Vmax [1]?
**A.** Its Vmax is 188.45 pmol/mg protein/min.

Reference: paper PMC7564327 (Acta Pharmaceutica Sinica. B, 2020)
